ChEMBL document CHEMBL4513216, “Probing the Open Global Health Chemical Diversity Library for Multistage-Active Starting Points for Next-Generation Antimalarials” (ACS Infect Dis, 2020)

Assay: Toxicity liver stage against HepG2, at 10uM
Assay type: cell-based
Parameters: test concentration 10 uM, cell line HepG2-A16-CD81EGFP
Details: human, HepG2-A16-CD81EGFP cells; read-out: INHIBITION
Procedure, shortened: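 Uninfected HepG2-A16-CD81EGFP cells, 3 × 10^3 per well, 1536-well, plated on prespotted compound at 10 μM final, parasite-free screening media added to match infected plates; puromycin 10 μM positive, DMSO 0.5% negative; run in parallel with 48 h PbLuc assay at 37 °C, 5% CO2; viability by CellTiter-Glo luminescence, normalized to controls.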
In the case of `COc1ccccc1C(=O)Nc1ccc([C@@H](O)[C@H]2COCC(=O)N2)cc1`, the cytotoxicity at 10 µM is reported as 1.17%.
Compound `CN1C[C@@H](NC(=O)C2CC2)C[C@H]1c1nc(-c2cnccn2)no1` has a cytotoxicity at 10 µM of 0.611%.
`O=C(NCCO)c1cc(-c2ccc3c(c2)CCO3)n[nH]1` showed a cytotoxicity at 10 µM of -11.9%.
With `Cn1c(CN2CCOCC2)cc(=O)c(O)c1CN1CCCC1` the cytotoxicity at 10 µM was -1.07%.
For `COc1ncccc1C(=O)N1CC(c2nc(-c3cccs3)no2)C1`, the cytotoxicity at 10 µM was -21.5%.
`Cc1nccn1-c1ccc(=O)n(CCNC(=O)c2ccccn2)n1` gave a cytotoxicity at 10 µM of -11.3%.
For `O=C1Nc2ccccc2C1C1CCN(C(=O)C2CC2)CC1` (stereo not given), the cytotoxicity at 10 µM was -1.24%.
For `O=C(C1CCCC1)N1C[C@@H]2CCNC[C@@H]21`, the cytotoxicity at 10 µM was -0.155%.
`CCOCc1cnc2n1CCN(C(=O)C1=CCCC1)C2C` (stereo not given) gave a cytotoxicity at 10 µM of -2.42%.
For `CN(C)CC(=O)N1C[C@@H](Oc2ccccn2)[C@H]2OCCC[C@H]21`, the cytotoxicity at 10 µM was 9.11%.
Compound `CCc1ccc(-n2nnc(C(=O)O)c2-c2ccncc2)cc1` has a cytotoxicity at 10 µM of 3.02%.
`O=C(Cn1ccc2ccc(F)cc21)NCc1ccc(C(=O)O)cc1` gave a cytotoxicity at 10 µM of 6.86%.
With `CC(=O)c1c(O)n(C)c2ccc(F)cc12` the cytotoxicity at 10 µM was 6.76%.
For `Cn1ncc(C(=O)O)c1C(=O)Nc1nc2ccc(Br)cc2s1`, the cytotoxicity at 10 µM was 12.5%.
`CC(C)c1cc(C(=O)NCCc2nc(-c3ccncc3)n[nH]2)[nH]n1` gave a cytotoxicity at 10 µM of -0.01%.
For `Nc1no[n+]([O-])c1C(=O)NCc1ccco1`, the cytotoxicity at 10 µM was 2.94%.
Work on `Cc1cc(N2CCN(C(=O)c3cccnc3)CC2)nc(C)n1` yielded a cytotoxicity at 10 µM of 4.28%.
Work on `NC(=O)c1cn[nH]c1C1CCCN1C(=O)c1ccccc1` (stereo not given) yielded a cytotoxicity at 10 µM of 0.00505%.
In the case of `CC(C)Nc1nnc(SCc2nnc(C(C)(C)C)o2)s1`, the cytotoxicity at 10 µM is reported as -0.386%.
Work on `O=c1oc(-c2cccs2)nn1CC1(O)CCCCC1` yielded a cytotoxicity at 10 µM of 8.52%.
Compound `CC(C)c1nc(C2CCCN2C(=O)c2cc(Cl)c[nH]2)no1` (stereo not given) has a cytotoxicity at 10 µM of 0.585%.
Compound `N#Cc1ccc(S(=O)(=O)NC(=O)C2CC(c3ccccc3)=NO2)cc1` (stereo not given) has a cytotoxicity at 10 µM of 0.462%.
With `COCC(O)CN1CCC(NC(=O)c2cccc(C)c2)CC1` (stereo not given) the cytotoxicity at 10 µM was 1.44%.
In the case of `COc1ccc(Br)cc1S(=O)(=O)N(C)Cc1ccc(N(C)C)cc1`, the cytotoxicity at 10 µM is reported as -7.59%.
With `O=C(NCCNc1ncccn1)NCCSC(F)(F)F` the cytotoxicity at 10 µM was 5.81%.
`CSC(C)C(=O)NS(=O)(=O)CCc1ccccc1` (stereo not given) gave a cytotoxicity at 10 µM of 2.88%.
`Cc1cc(NC(=O)NC(C)CO)ccc1OCC(F)(F)F` (stereo not given) showed a cytotoxicity at 10 µM of 5.2%.
With `CC(C)(C)c1nc(CNc2cc3c(cc2Cl)NC(=O)CO3)no1` the cytotoxicity at 10 µM was -0.438%.
Compound `N#Cc1cccc(OCc2ccoc2C(=O)N2CCCCCC2)c1` has a cytotoxicity at 10 µM of 9.91%.
Compound `CC(=O)c1ccc(C(=O)NCc2ccnc(N(C)C)n2)cc1` has a cytotoxicity at 10 µM of 0.69%.
For `Cc1cc(C)cc(N(C)S(=O)(=O)c2cc3c(c(C(=O)O)c2)OCCO3)c1`, the cytotoxicity at 10 µM was -4.02%.
In the case of `Cn1cc(C(=O)CC2CCCN2C(=O)c2ccc(Cl)cn2)cn1` (stereo not given), the cytotoxicity at 10 µM is reported as -9.23%.
Compound `CCN(C)C(=O)NCC1(CN2CCOCC2)CCCCC1` has a cytotoxicity at 10 µM of -5.18%.
In the case of `CCNC(=O)NC(=O)CNC(C)(CC)c1nccs1` (stereo not given), the cytotoxicity at 10 µM is reported as 7.93%.
In the case of `O=c1[nH]c(CN2CCN(CC(F)(F)F)CC2)nc2ccccc12`, the cytotoxicity at 10 µM is reported as 10.2%.
`CCc1nc(CCNC(=O)NC2CCN(C(C)C)C2)sc1C` (stereo not given) gave a cytotoxicity at 10 µM of -7.63%.
`CC(C(=O)Nc1ccc(Cl)cn1)N1CCc2nn(C)c(=O)cc2C1` (stereo not given) showed a cytotoxicity at 10 µM of 4.81%.
`CS(=O)(=O)c1ccc(OCCNCc2cccc(Cl)c2)cc1` gave a cytotoxicity at 10 µM of -4.43%.
In the case of `CCc1csc(C2CCCN(C(=O)c3ccncc3)C2)n1` (stereo not given), the cytotoxicity at 10 µM is reported as 5.9%.
`CC(C)(CNC(=O)C(C)(C)c1ccccc1F)C(N)=O` showed a cytotoxicity at 10 µM of 6.38%.
For `CCS(=O)(=O)c1ccccc1C(=O)NCC1Cc2ccccc2O1` (stereo not given), the cytotoxicity at 10 µM was -0.561%.
In the case of `Cc1noc(CNc2cccc(C(=O)N3CCCC(O)C3)c2)n1` (stereo not given), the cytotoxicity at 10 µM is reported as -0.961%.
Compound `O=C(NCCO)NCC(c1ccccc1)N1CCc2sccc2C1` (stereo not given) has a cytotoxicity at 10 µM of 1.96%.
Work on `CC(NC(=O)Nc1nccs1)c1ccncc1` (stereo not given) yielded a cytotoxicity at 10 µM of -9.98%.
Work on `Cc1nc(NC(=O)COCC(F)(F)F)ccc1Br` yielded a cytotoxicity at 10 µM of 9.44%.
For `CN(CC(=O)NCC(=O)Nc1ccc(F)cc1)Cc1cccs1`, the cytotoxicity at 10 µM was 0.369%.
In the case of `N#Cc1cccc(S(=O)(=O)NC(=O)COCC(F)(F)F)c1`, the cytotoxicity at 10 µM is reported as -0.828%.
Compound `CNC(=O)c1cccnc1N1CCC(OCc2ccccc2)CC1` has a cytotoxicity at 10 µM of 2.49%.
Work on `CCN(Cc1cccc(F)c1)c1ccc2nnnn2n1` yielded a cytotoxicity at 10 µM of 15.4%.
Work on `N#Cc1ccc(NCCCOCC2CCCO2)c(F)c1` (stereo not given) yielded a cytotoxicity at 10 µM of 0.536%.
Compound `CSC(C)(C)CNC(=O)NCC[S+]([O-])c1ccccc1F` (stereo not given) has a cytotoxicity at 10 µM of -11.6%.
Work on `c1ccc(-c2noc(C3CCN(CCn4cccn4)CC3)n2)cc1` yielded a cytotoxicity at 10 µM of 2.86%.
Compound `Cc1c(C(=O)NCC2CCN(C)C2)n(C)c2c(C)cccc12` (stereo not given) has a cytotoxicity at 10 µM of 10.1%.
In the case of `O=C1CCCCCN1CCC(=O)N1CCCC(c2ccn[nH]2)C1` (stereo not given), the cytotoxicity at 10 µM is reported as 9.01%.
In the case of `Cc1n[nH]c(C)c1CCN(C)C(=O)c1ccc(CN2CCCCC2)cc1`, the cytotoxicity at 10 µM is reported as -9.9%.
